Columns and labels:
[1] = Inhibition of recombinant human adrenal 3-beta-hydroxy-delta-5-steroid dehydrogenase
[2] = target: T1, 3-oxo-5-alpha-steroid 4-dehydrogenase 2 (Homo sapiens, UniProt P31213); assay: Inhibitory activity measured on human steroid 5-alpha-reductase type 2
T1 sequence (P31213 whole entry): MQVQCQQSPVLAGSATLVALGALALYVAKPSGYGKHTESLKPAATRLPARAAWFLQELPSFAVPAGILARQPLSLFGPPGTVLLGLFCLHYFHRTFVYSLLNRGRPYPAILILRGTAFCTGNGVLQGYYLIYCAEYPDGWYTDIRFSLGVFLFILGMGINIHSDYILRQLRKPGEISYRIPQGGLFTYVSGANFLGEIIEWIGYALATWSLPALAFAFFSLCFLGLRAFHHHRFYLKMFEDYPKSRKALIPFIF

[3] = target: T2, 3-oxo-5-alpha-steroid 4-dehydrogenase 1 (Homo sapiens, UniProt P18405); assay: Inhibition of recombinant steroid 5-alpha-reductase type I
T2 sequence (P18405 whole entry): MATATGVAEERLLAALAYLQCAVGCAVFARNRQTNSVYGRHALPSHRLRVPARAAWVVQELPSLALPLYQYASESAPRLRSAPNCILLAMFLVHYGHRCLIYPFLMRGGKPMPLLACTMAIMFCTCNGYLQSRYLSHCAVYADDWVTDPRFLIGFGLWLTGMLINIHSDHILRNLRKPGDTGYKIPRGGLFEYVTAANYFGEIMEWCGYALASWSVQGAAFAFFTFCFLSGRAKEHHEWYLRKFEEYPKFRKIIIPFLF

[4] = target: T3, 3-oxo-5-alpha-steroid 4-dehydrogenase 2 (Rattus norvegicus, UniProt P31214); assay: Inhibitory activity was measured on rat Steroid 5-alpha-reductase type 2
T3 sequence (P31214 whole entry): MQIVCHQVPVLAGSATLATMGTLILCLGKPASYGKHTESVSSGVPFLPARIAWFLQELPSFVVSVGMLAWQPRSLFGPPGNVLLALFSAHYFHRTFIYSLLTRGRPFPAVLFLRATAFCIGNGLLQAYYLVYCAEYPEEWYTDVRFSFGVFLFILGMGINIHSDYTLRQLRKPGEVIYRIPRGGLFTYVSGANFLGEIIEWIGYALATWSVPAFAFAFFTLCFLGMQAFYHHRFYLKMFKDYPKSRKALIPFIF
Procedure, shortened: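 Recombinant rat type 2 5α-reductase, assayed by the same procedure as the human type 2 assay, with changes specific to the rat enzymes.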

[5] = Bioavailability in dog (Beagle) at t1/2 (dose 5 mg/kg i.v.); type: ADME, organism-based, Canis lupus familiaris; settings: in vivo, iv
Procedure, shortened: (§1)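 Male beagles dosed intravenously (5 mg/kg for these lines), 2–5 animals. Blood half-life measured in hours after iv dosing; % bioavailability reported alongside.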

Rattus norvegicus = assay: % reduction in prostate weight when compared with T-treated controls was measured in castrated rat at 10 mg/kg/day po administration; type: functional, Prostate gland
Procedure, shortened: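 Castrated male rats, 8 per group, given 10 mg/kg/day orally alongside testosterone. The readout is ventral prostate weight reduction versus testosterone-treated controls, expressed relative to finasteride run as an internal standard in each experiment.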

[6] = Inhibition of […] rat adrenal 3-beta-hydroxy-delta-5-steroid dehydrogenase
Procedure, shortened: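 Rat adrenal microsomes from homogenization and differential centrifugation. Started with 8 nM [3H]DHEA, stopped at 15 min with ethanol, and androstenedione measured by radio-HPLC. Kiapp from nonlinear regression, converted to Ki with Km 21 nM.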

[7] = Plasma half life in beagles after iv administration.; settings: beagle, dog
[8] = target: T4, 3-oxo-5-alpha-steroid 4-dehydrogenase 1 (Rattus norvegicus, UniProt P24008); assay: (§2) Inhibition of recombinant Steroid 5-alpha-reductase type I was evaluated as binding affinity of the compound
T4 sequence (P24008 whole entry): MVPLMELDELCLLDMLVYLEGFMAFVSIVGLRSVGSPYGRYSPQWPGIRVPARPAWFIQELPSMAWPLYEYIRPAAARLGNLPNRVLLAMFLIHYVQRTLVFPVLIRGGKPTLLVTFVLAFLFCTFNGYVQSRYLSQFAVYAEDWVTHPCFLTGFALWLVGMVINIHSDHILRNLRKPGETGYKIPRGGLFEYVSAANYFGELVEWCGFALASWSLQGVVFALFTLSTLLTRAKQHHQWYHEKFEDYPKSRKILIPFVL

[9] = Plasma half life in beagles after iv administration of 5 mg/kg.; type: ADME, organism-based, Canis lupus familiaris; parameters: dose 5 mg/kg, route intravenous; settings: beagle, dog; procedure, shortened: as §1
[10] = target: T4, 3-oxo-5-alpha-steroid 4-dehydrogenase 1; assay: Inhibition of recombinant Steroid 5-alpha-reductase type I was evaluated as binding affinity (in vitro)
[11] = target: T2, 3-oxo-5-alpha-steroid 4-dehydrogenase 1; assay: as §2
[12] = 4 mg/kg, in the assay text read “dose 4 mg/kg i.v.” for “dose 5 mg/kg i.v.”

Compound	Ki [1] [nM]	IC50 [2] [nM]	Ki [3] [nM]	other results
CC(C)(C)c1cc(NC(=O)[C@H]2CCC3C4CNC5=CC(=O)CC[C@]5(C)C4CC[C@@]32C)cc(C(C)(C)C)c1 (some centres not stated)	7.8	< 0.1	8	
CC(C)(C)c1ccc(C(F)(F)F)cc1NC(=O)[C@H]1CCC2C3CNC4=CC(=O)CC[C@]4(C)C3CC[C@@]21C (some centres not stated)	1600	< 0.1	8.8	Ki [4]: 0.17 nM; bioavailability [5, 12]: 67%; Reduction in prostate weight (Rattus norvegicus): 100%; Ki [6]: 140 nM; half-life [7]: 8.8 h; Ki [8]: 0.1 nM
C[C@]12CCC(=O)C=C1NCC1C2CC[C@@]2(C)C1CC[C@@H]2C(=O)Nc1ccccc1 (some centres not stated)	10		240	
C[C@]12CCC(=O)C(Cl)=C1NCC1C2CC[C@@]2(C)C1CC[C@@H]2C(=O)NC1(c2ccc(Cl)cc2)CCCC1 (some centres not stated)	490	< 0.1	0.6	half-life [9]: 19 h; bioavailability ([5]; 5 mg/kg): 74%; Reduction of prostate weight (Rattus norvegicus): 49%
CC(C)(C)c1ccc(-c2ccc(C(F)(F)F)cc2NC(=O)[C@H]2CCC3C4CNC5=CC(=O)CC[C@]5(C)C4CC[C@@]32C)cc1 (some centres not stated)	19	0.5	1100	
CC(C)(C)c1ccc(C2(NC(=O)[C@H]3CCC4C5CNC6=CC(=O)CC[C@]6(C)C5CC[C@@]43C)CCCC2)cc1 (some centres not stated)	1500	< 0.1	3	
CC(C)(C)c1ccc(Br)cc1NC(=O)[C@H]1CCC2C3CNC4=CC(=O)CC[C@]4(C)C3CC[C@@]21C (some centres not stated)	820	< 0.1	4.2	
C[C@]12CCC(=O)C=C1NCC1C2CC[C@@]2(C)C1CC[C@@H]2C(=O)NC1(c2ccc(Cl)cc2)CCCC1 (some centres not stated)	1600	< 0.1	6.8	Ki [4]: 0.12 nM; bioavailability ([5]; 5 mg/kg): 79%; Reduction in prostate weight (Rattus norvegicus): 130%; Ki [10]: 0.07 nM; Ki [6]: 97 nM; half-life [7]: 12 h
CC(C)(C)c1cc(Br)ccc1NC(=O)[C@H]1CCC2C3CNC4=CC(=O)CC[C@]4(C)C3CC[C@@]21C (some centres not stated)	390	< 0.1	5.3	
C[C@]12CCC(=O)C=C1NCC1C2CC[C@@]2(C)C1CC[C@@H]2C(=O)Nc1cc(C(F)(F)F)ccc1C(F)(F)F (some centres not stated)	300	< 0.1	4	Ki [4]: 1.1 nM; bioavailability [5, 12]: 100%; Reduction in prostate weight (Rattus norvegicus): 130%; Ki [6]: 50 nM; half-life [7]: 31 h; Ki [8]: 0.27 nM
CC(C)(C)c1ccc(-c2ccc(Cl)cc2)cc1NC(=O)[C@H]1CCC2C3CNC4=CC(=O)CC[C@]4(C)C3CC[C@@]21C (some centres not stated)	1200	< 0.1	3.4	
C[C@]12C=CC(=O)NC1CCC1C2CC[C@@]2(C)C1CC[C@@H]2C(=O)NC1(c2ccc(Cl)cc2)CCCC1 (some centres not stated)	9000	< 0.1		IC50 [11]: 0.9 nM
CC1=C2NCC3C(CC[C@@]4(C)C3CC[C@@H]4C(=O)Nc3cc(C(F)(F)F)ccc3C(C)(C)C)[C@@]2(C)CCC1=O (some centres not stated)	200	< 0.1	0.5	
CC1=C2NCC3C(CC[C@@]4(C)C3CC[C@@H]4C(=O)Nc3cc(C(F)(F)F)ccc3C(F)(F)F)[C@@]2(C)CCC1=O (some centres not stated)	19	< 0.1	0.2	
C[C@]12CCC(C(=O)O)=CC1=CCC1C2CC[C@@]2(C)C1CC[C@@H]2C(=O)NC1(c2ccc(Cl)cc2)CCCC1 (some centres not stated)	280	< 0.1		IC50 [11]: 60 nM
CC(C)(C)c1ccc(Cl)cc1NC(=O)[C@H]1CCC2C3CNC4=CC(=O)CC[C@]4(C)C3CC[C@@]21C (some centres not stated)	760	< 0.1	7.5	
CC(C)(C)c1ccc(-c2ccccc2)cc1NC(=O)[C@H]1CCC2C3CNC4=CC(=O)CC[C@]4(C)C3CC[C@@]21C (some centres not stated)	830	< 0.1	4.6	
CC(C)(C)c1ccc(-c2ccc(C(C)(C)C)c(NC(=O)[C@H]3CCC4C5CNC6=CC(=O)CC[C@]6(C)C5CC[C@@]43C)c2)cc1 (some centres not stated)	8900	< 0.1	1.3	
CC(C)(C)c1ccc(C2(NC(=O)[C@H]3CCC4C5CNC6=CC(=O)CC[C@]6(C)C5CC[C@@]43C)CCCCC2)cc1 (some centres not stated)	2200	< 0.1	1.5	
CC(C)(C)c1ccc(C2(NC(=O)[C@H]3CCC4C5CNC6=CC(=O)CC[C@]6(C)C5CC[C@@]43C)CCCCCC2)cc1 (some centres not stated)	1500	< 0.1	3.6	
CC(C)(C)c1ccccc1NC(=O)[C@H]1CCC2C3CNC4=CC(=O)CC[C@]4(C)C3CC[C@@]21C (some centres not stated)	85	0.2	27	
C[C@]12CCC(=O)C=C1NCC1C2CC[C@@]2(C)C1CC[C@@H]2C(=O)Nc1cc(C(F)(F)F)cc(C(F)(F)F)c1 (some centres not stated)	58	0.2	26	
CC(C)(C)c1ccc(C(C)(C)C)c(NC(=O)[C@H]2CCC3C4CNC5=CC(=O)CC[C@]5(C)C4CC[C@@]32C)c1 (some centres not stated)	500	< 0.1	5	
C[C@]12CCC(=O)C=C1NCC1C2CC[C@@]2(C)C1CC[C@@H]2C(=O)NC1(c2ccc(Cl)cc2Cl)CC1 (some centres not stated)	130	< 0.1	6.7	
C[C@]12CCC(=O)C=C1NCC1C2CC[C@@]2(C)C1CC[C@@H]2C(=O)NC1(c2ccc(Cl)cc2)CCCCC1 (some centres not stated)	1800	< 0.1	3.1	
C[C@]12CC[C@H]3[C@@H](CNC4=C(Cl)C(=O)CC[C@@]43C)[C@@H]1CC[C@@H]2C(=O)Nc1c(C(F)(F)F)cccc1C(F)(F)F (stereo in doubt; 25)	370		0.6	
C[C@]12CC[C@H]3[C@@H](CNC4=C(Cl)C(=O)CC[C@@]43C)[C@@H]1CC[C@@H]2C(=O)Nc1cc(C(F)(F)F)ccc1C(F)(F)F (stereo in doubt; 27)	160	< 0.1	0.2	
CC(C)(C)NC(=O)[C@H]1CC[C@H]2[C@@H]3CC=C4C=C(C(=O)O)CC[C@]4(C)[C@H]3CC[C@]12C [EPRISTERIDE]	160			IC50 [11]: 1600 nM
CC(C)(C)NC(=O)[C@H]1CC[C@H]2[C@@H]3CC[C@H]4NC(=O)C=C[C@]4(C)[C@H]3CC[C@]12C [FINASTERIDE]	11000			IC50 [4]: 0.28 nM; Ki [10]: 6.8 nM; Ki [6]: 150 nM; half-life [7]: 4.2 h

Reference: ChEMBL document CHEMBL1128432, “Structure-activity relationships for inhibition of type 1 and 2 human 5 alpha-reductase and human adrenal 3 beta-hydroxy-delta 5-steroid dehydrogenase/3-keto-delta 5-steroid isomerase by 6-azaandrost-4-en-3-ones: optimization of the C17 substituent” (J Med Chem, 1995)
